# Laboratory results from ChEMBL document CHEMBL1128464, “Synthesis and antiproliferative and antiviral activity of 2'-deoxy-2'-fluoroarabinofuranosyl analogs of the nucleoside antibiotics toyocamycin and sangivamycin” (J Med Chem, 1995).
# Values joined by “and” are separate entries in the source; they are usually repeats but may differ in a detail not shown here. Equal values may be shown once.
# Legend:
# L1210 [1] = experiment: Antiproliferative activity in L1210 Murine Leukemia in vitro expressed as Growth rate in the presence of compound; format: functional, Mus musculus; parameters: concentration or dose not given beside the values
# Human betaherpesvirus 5 [2] = experiment: antiviral activity in Human cytomegalovirus by plaque assay given as yield; format: functional
# HFF [3] = experiment: Visual cytotoxicity scored on HFF cells at time of HCMV plaque enumeration; format: functional, cell-based; settings: Homo sapiens
# Summary of the method: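 Stationary HFF cells, uninfected cells in HCMV plaque assay plates scored by microscopic inspection at plaque enumeration (7–10 days); IC50.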
# Human alphaherpesvirus 1 [4] = experiment: Antiviral activity in Herpes simplex virus-1 assayed by ELISA in quadruplicate wells; format: functional, organism-based
# KB = experiment: cell growth inhibition was determined in KB cells in quadruplicate assays; format: functional, cell-based; settings: Homo sapiens
# CCRF-CEM [5] = experiment: Visual cytotoxicity scored on CEM cells at time of RT assay; settings: Homo sapiens
# Human betaherpesvirus 5 [6] = experiment: antiviral activity in Human cytomegalovirus by plaque assay (HCMV); format: functional, organism-based
# CCRF-CEM [7] = experiment: cytotoxicity in CEM-SS cells by [3H]Thd uptake; format: functional, cell-based; settings: Homo sapiens
# Summary of the method: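 [3H]dThd incorporation into acid-precipitable DNA of CEM-SS cells; IC50 from regression of % inhibition on log concentration; triplicate assays.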
# L1210 [8] = experiment: antiproliferative activity in L1210 Murine Leukemia in vitro expressed as concentration required to decrease growth rate to 50% of control; format: functional, cell-based; settings: Mus musculus
# Summary of the method: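 L1210 cells in static suspension, Fischer's medium with 10% heat-inactivated horse serum; cell counts at 0, 48, 96 h over a concentration series; IC50 is the concentration lowering growth rate (treated doublings as % of control) to 50% of control.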
# HFF [9] = experiment: Cytotoxicity in human foreskin fibroblast (HFF) stationary cells as neutral red uptake; format: functional, cell-based
# Human alphaherpesvirus 1 [10] = experiment: Antiviral activity as 50% inhibitory concentration against HSV-1; format: functional, organism-based
# Summary of the method: (§1)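 Plaque reduction in HFF monolayers; HSV-1 E-377, HSV-2 MS or VZV Ellen, 20–50 PFU, 1 h adsorption at 37 °C; serial 5-fold drug dilutions in agarose overlay (extra overlay days 3 and 6 for VZV); neutral red staining at 3 days (HSV) or 10 days (VZV); plaques counted; duplicate assays.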
# HFF [11] = experiment: Cytotoxicity in human foreskin fibroblast (HFF) stationary by MTT assay; format: functional, cell-based
# Summary of the method: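 MTT assay on stationary HFF cells; drug in half-log10 dilutions; incubated one to three population doublings in 5% CO2; viable cells read at 570 nm; % inhibition vs control; IC50 from regression; duplicate assays.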
# Human alphaherpesvirus 3 = experiment: antiviral activity as 50% inhibitory concentration against VZV; format: functional, organism-based; summary of the method: as §1
# CCRF-CEM [12] = experiment: cytotoxicity in CEM-SS cells by visual inspection; format: functional, cell-based; settings: Homo sapiens
# Human alphaherpesvirus 2 = experiment: Antiviral activity as 50% inhibitory concentration against HSV-2; format: functional, organism-based; summary of the method: as §1
Compound,Growth rate (L1210 [1]) [%],IC90 (Human betaherpesvirus 5 [2]) [µM],IC50 (HFF [3]) [µM],IC50 (Human alphaherpesvirus 1 [4]) [µM],IC50 (KB) [µM],IC50 (CCRF-CEM [5]) [µM],IC50 (Human betaherpesvirus 5 [6]) [µM],IC50 (CCRF-CEM [7]) [µM],IC50 (L1210 [8]) [µM],IC50 (HFF [9]) [µM],IC50 (Human alphaherpesvirus 1 [10]),"IC50 (HFF [11]; Homo sapiens, HFF) [µM]",IC50 (HFF [11]; hff) [µM],IC50 (Human alphaherpesvirus 3) [µM],IC50 (CCRF-CEM [12]) [µM],IC50 (Human alphaherpesvirus 2) [µM]
N#Cc1cn([C@H]2O[C@H](CO)[C@@H](O)[C@@H]2F)c2ncnc(N)c12,98,100,100,46,> 100,> 100,16,,,,,,,,,
NC(=O)c1cn([C@@H]2O[C@H](CO)[C@@H](O)[C@@H]2F)c2ncnc(N)c12,9,0.075,5.5,0.47,1.9,0.4,0.025,0.193,3.2,6.7,0.03 µM and 0.0037 µM,0.13,0.16,0.003,0.4,0.03
Nc1nc2c(ncn2COC(CO)CO)c(=O)[nH]1 [GANCICLOVIR],,1.6,> 100,,> 100,,,,,,,,,,,
Cc1cn([C@H]2C[C@H](N=[N+]=[N-])[C@@H](CO)O2)c(=O)[nH]c1=O [ZIDOVUDINE],,,> 100,,,,,,,,,,,,,
N#Cc1c(Br)n([C@H]2O[C@H](CO)[C@@H](O)[C@@H]2F)c2ncnc(N)c12,45,> 100,55,> 100,> 150,> 100,3.2,,90,,,,,,,
NC(=S)c1cn([C@@H]2O[C@H](CO)[C@@H](O)[C@@H]2F)c2ncnc(N)c12,5,1.5,3.1,8.7,3,2,0.22,,5,,,,,,,
N#Cc1cn([C@@H]2O[C@H](CO)[C@@H](O)[C@@H]2F)c2ncnc(N)c12,11,1.1,6.8,6.5,8.8,33,1,,39,,,,,,,
N#Cc1c(Br)n([C@@H]2O[C@H](CO)[C@@H](O)[C@@H]2F)c2ncnc(N)c12,21,7,21,> 100,144,33,12,,66,,,,,,,
